Legend:
Rat [1] = assay: concentration in liver after dosing; conditions: dosed: Fluorotelomer alcohol 8+2, oral
Rat [2] = assay: concentration in brain after dosing; conditions: 1 h; dosed: Fluorotelomer alcohol 8+2; 24 mg/kg; oral; Male; Harlan Sprague Dawley
Rat [3] = assay: concentration in brain after dosing; conditions: dosed: Fluorotelomer alcohol 8+2, oral
Rat [4] = assay: concentration in plasma after dosing
Rat [5] = assay: concentration in kidney after dosing; conditions: dosed: Fluorotelomer alcohol 8+2, oral
Rat [6] = assay: concentration in plasma after dosing; conditions: 20 min; dosed: Di-n-butyl phthalate; 20 mg/kg; iv; Male; Sprague-Dawley
dog = conditions: dosed: tetrachloroethylene, 142 ppm, inhalation, duration: 4 hr, male, beagle
Procedure, shortened: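 Concentration-versus-time or amount-versus-time points were compiled from published in vivo toxicokinetic studies and from two structured collections. The studies were found by PubMed searching, classifier screening and manual review. Points were mostly digitised from plot screenshots with WebPlotDigitizer, otherwise copied from tables, and kept in the reported units. Dose, route, subject details and medium were curated by hand from each paper, and sampling and analytical methods follow each source and were often unreported.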

OCCC(F)(F)C(F)(F)C(F)(F)C(F)(F)C(F)(F)C(F)(F)C(F)(F)C(F)(F)F [Fluorotelomer alcohol 8+2]
Conditions	concentration in brain, Rat [3] [ng/g]	concentration in kidney, Rat [5] [ng/g]	concentration in liver, Rat [1] [ng/g]
0.5 h, 24 mg/kg, Male, Harlan Sprague Dawley	4540	3380	17700
0.5 h, 24 mg/kg, Male, Harlan Sprague Dawley - this seems too small	978	1060	2190
0.5 h, 80 mg/kg, Female, Harlan Sprague Dawley	5440	2910	11600
1 h, 24 mg/kg, Male, Harlan Sprague Dawley	2450	1560	3900
1 h, 80 mg/kg, Female, Harlan Sprague Dawley	9090	6420	12500
3 h, 24 mg/kg, Male, Harlan Sprague Dawley	2300	1070	2230
3 h, 80 mg/kg, Female, Harlan Sprague Dawley	8400	3900	9320
6 h, 24 mg/kg, Male, Harlan Sprague Dawley	663	460	2050
6 h, 80 mg/kg, Female, Harlan Sprague Dawley	2060	1450	3970
12 h, 24 mg/kg, Male, Harlan Sprague Dawley	95.5	185	604
12 h, 80 mg/kg, Female, Harlan Sprague Dawley	679	373	1610

Conditions	concentration in brain [ng/g]
Rat [2]	2020

concentration in plasma [ng/mL], Rat [4]
Conditions	0.25 h	0.5 h	0.75 h	1 h	3 h	5 min	6 h	9 h	12 h	24 h
dosed: Fluorotelomer alcohol 8+2, 12 mg/kg, iv, Male, F344	1590	1260	422	625	118	3550	48.7	23.8	5.59	4.63
dosed: Fluorotelomer alcohol 8+2, 12 mg/kg, oral, Male, Harlan Sprague Dawley	82.2	215	348	264	84.4	2.61	37.1	11.6	4.01	1.18
dosed: Fluorotelomer alcohol 8+2, 24 mg/kg, oral, Male, Harlan Sprague Dawley	110	–	–	–	–	6.33	–	40.2	–	2.62
dosed: Fluorotelomer alcohol 8+2, 40 mg/kg, iv, Female, Harlan Sprague-Dawley	–	8470	2350	2720	–	–	–	76.6	34.6	23.2
dosed: Fluorotelomer alcohol 8+2, 40 mg/kg, iv, Male, F344	13000	5070	–	–	378	–	254	47	–	–

Cc1cccc(Nc2cc(Cl)nc(SCC(=O)O)n2)c1C
concentration in plasma [ng/mL], Rat [4], Male, Sprague-Dawley
Conditions	dosed: Wyeth-14643, 1.0 mg/kg	dosed: Wyeth-14643, 2.0 mg/kg	dosed: Wyeth-14643, 5.0 mg/kg
0.25 h, iv	–	8890	–
0.25 h, oral	480	941	2340
0.5 h, iv	–	4960	–
0.5 h, oral	493	1350	3240
1 h, iv	–	2670	–
1 h, oral	548	1010	4080
2 h, iv	–	682	–
2 h, oral	373	466	1930
2.5 min, iv	–	28300	–
3 h, iv	–	253	–
3 h, oral	145	972	–
4 h, iv	–	218	–
4 h, oral	–	273	1050
5 h, oral	357	312	–
5 min, iv	–	20700	–
5 min, oral	–	270	520
6 h, oral	–	118	506
7 h, oral	124	–	–
8 h, oral	–	305	421
24 h, oral	–	–	129

CCCCOC(=O)c1ccccc1C(=O)O [Mono-n-butyl phthalate]
Rat [4], dosed: Di-n-butyl phthalate, Male, Sprague-Dawley
Conditions	concentration in plasma [ng/mL]
0.25 h, 100 mg/kg, oral	26200
0.5 h, 50 mg/kg, oral	16600
0.5 h, 100 mg/kg, oral	40300
1 h, 20 mg/kg, iv	3060
1 h, 50 mg/kg, oral	5560
1 h, 100 mg/kg, oral	23500
1.5 h, 20 mg/kg, iv	517
2 h, 20 mg/kg, iv	945
2 h, 50 mg/kg, oral	2700
2 h, 100 mg/kg, oral	9480
2 h, 200 mg/kg, oral	114000
3 h, 20 mg/kg, iv	1380
3 h, 50 mg/kg, oral	2390
3 h, 100 mg/kg, oral	6880
4 h, 20 mg/kg, iv	667
4 h, 100 mg/kg, oral	10000
5 h, 20 mg/kg, iv	1120
5 min, 20 mg/kg, iv	29400
5 min, 50 mg/kg, oral	3240
5 min, 100 mg/kg, oral	6120
6 h, 20 mg/kg, iv	627
6 h, 50 mg/kg, oral	4090
6 h, 100 mg/kg, oral	7390
8 h, 20 mg/kg, iv	522
10 h, 50 mg/kg, oral	506
10 h, 100 mg/kg, oral	3970
10 min, 20 mg/kg, iv	31300
10 min, 50 mg/kg, oral	20500
15 h, 50 mg/kg, oral	629
15 h, 100 mg/kg, oral	538
20 h, 100 mg/kg, oral	492
20 h, 200 mg/kg, oral	1820
20 min, 20 mg/kg, iv	24200
20 min, 50 mg/kg, oral	13800
24 h, 100 mg/kg, oral	517
40 min, 20 mg/kg, iv	5840
40 min, 50 mg/kg, oral	12000

Conditions	concentration in plasma [ng/mL]
Rat [6]	21800

O=C(O)C(Cl)Cl [dichloroacetic acid]
Rat [4], dosed: dichloroacetic acid
Conditions	concentration in plasma [ng/mL]
0.25 h, 10 mg/kg, oral, Male, Harlan Sprague Dawley	1600
0.25 h, 100 mg/kg, oral, Male, F344	24900
0.5 h, 10 mg/kg, oral, Male, Harlan Sprague Dawley	224
1 h, 40 mg/kg, oral, Female, Harlan Sprague Dawley	5910
1 h, 60 mg/kg, iv, Female, Harlan Sprague-Dawley	23200
1.25 h, 40 mg/kg, oral, Female, Harlan Sprague Dawley	3600
1.25 h, 100 mg/kg, oral, Male, F344	23000
1.5 h, 40 mg/kg, oral, Female, Harlan Sprague Dawley	4500
2 h, 40 mg/kg, oral, Female, Harlan Sprague Dawley	2200
2 h, 60 mg/kg, iv, Female, Harlan Sprague-Dawley	1670
2 h, 100 mg/kg, oral, Male, F344	44600
2 min, 10 mg/kg, iv, Male, F344	23500
2 min, 10 mg/kg, oral, Male, Harlan Sprague Dawley	222
2 min, 40 mg/kg, oral, Female, Harlan Sprague Dawley	1530
2 min, 100 mg/kg, oral, Male, F344	1590
4 h, 100 mg/kg, oral, Male, F344	49600
5 min, 10 mg/kg, iv, Male, F344	15300
5 min, 10 mg/kg, oral, Male, Harlan Sprague Dawley	822
5 min, 40 mg/kg, oral, Female, Harlan Sprague Dawley	3100
5 min, 100 mg/kg, oral, Male, F344	7760
6 h, 100 mg/kg, oral, Male, F344	25000
8 h, 100 mg/kg, oral, Male, F344	48300
10 min, 10 mg/kg, iv, Male, F344	7720
10 min, 10 mg/kg, oral, Male, Harlan Sprague Dawley	1450
10 min, 40 mg/kg, oral, Female, Harlan Sprague Dawley	9870
10 min, 100 mg/kg, oral, Male, F344	11800
20 min, 10 mg/kg, iv, Male, F344	1840
20 min, 10 mg/kg, oral, Male, Harlan Sprague Dawley	829
20 min, 40 mg/kg, oral, Female, Harlan Sprague Dawley	5350
20 min, 100 mg/kg, oral, Male, F344	5620
40 min, 10 mg/kg, oral, Male, Harlan Sprague Dawley	184
40 min, 40 mg/kg, oral, Female, Harlan Sprague Dawley	13900
40 min, 100 mg/kg, oral, Male, F344	53800
50 min, 10 mg/kg, oral, Male, Harlan Sprague Dawley	170

O=C(O)C(Cl)(Cl)Cl [trichloroacetic acid]
dog
Conditions	amount in urine after dosing [mg]
22 h	8.68
46 h	3
70 h	1.93

— EPA's CvTdb concentration-time database
